The text below walks through data of ChEMBL document CHEMBL1142697, “Beta-lactam screening by specific residues of the OmpF eyelet” (2005).

For test [1], the system named is Escherichia coli. As to the kind of experiment: Bacterial susceptibility induced by D121 mutation in Escherichia coli OmpF. Type of test: functional, organism-based. In a few lines: (§1)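 Porin-deficient, β-lactamase-producing Enterobacter aerogenes EA289 carrying plasmid-borne wild-type OmpF, D113A or D121A. Grown in LB at 37 °C with gentle shaking, with kanamycin (50 µg/mL) or IPTG (1 mM); porin expression checked. Disk diffusion: 3 mL MH broth culture (10^7 bacteria/mL) spread on MH agar, antibiotic disks applied, inhibition diameter (mm) after 24 h at 37 °C. Mean of 3–5 experiments, versus the wild-type OmpF strain.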

In test [2] the test system is Escherichia coli. As to the kind of experiment: Bacterial susceptibility induced by D113 mutation in Escherichia coli OmpF. The format is functional, organism-based. An outline of the steps: as §1
Test [3] concerns Klebsiella aerogenes. The test is described as follows: Mean lysis diameter of porin deficient Enterobacter aerogenes EA289 by standard disk diffusion method on MH agar. The format is functional. An outline of the steps: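 Porin-deficient, β-lactamase-expressing E. aerogenes EA289 is grown in Luria Bertani broth at 37 °C with gentle shaking. An MH broth culture at 10^7 bacteria/mL is spread on MH agar and antibiotic-loaded disks are applied. The inhibition diameter (mm) around each disk is read after 24 h at 37 °C, averaged over three to five experiments.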

The subject of test [4] is Klebsiella aerogenes. The test is described as follows: Mean lysis diameter of wild type Enterobacter aerogenes EA289 with OmpF by standard disk diffusion method on MH agar. Type of test: functional. An outline of the steps:
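EA289 is transformed with a plasmid encoding wild-type OmpF and grown in LB at 37 °C with gentle shaking, with kanamycin (50 µg/mL) or IPTG (1 mM) as needed to keep the plasmid. OmpF expression level is checked. For the disk diffusion test, MH broth culture (10^7 bacteria/mL) is spread on MH agar with antibiotic disks. Zone diameter (mm) is read after 24 h at 37 °C, mean of 3–5 experiments.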
(A growth-free zone around the sample is the usual read-out of agar diffusion tests.)

The subject of test [5] is Klebsiella aerogenes. The test is described as follows: Mean lysis diameter was measured against Enterobacter aerogenes EA289 with D121A mutation by standard disk diffusion method on MH agar. Type of test: functional. An outline of the steps:
as §1

In test [6] the test system is Klebsiella aerogenes. The test is described as follows: Mean lysis diameter of Enterobacter aerogenes EA289 with D113A mutation by standard disk diffusion method on MH agar. The format is functional. In a few lines: as §1

With `CO/N=C(\C(=O)N[C@@H]1C(=O)N2C(C(=O)[O-])=C(C[N+]3(C)CCCC3)CS[C@H]12)c1csc(N)n1` [CEFEPIME], the Susceptibility result in the test on Escherichia coli [1] and in the test with Escherichia coli [2] was “+/-” each time. The Lysis diameter with Klebsiella aerogenes [3] is 19 mm; in the test on Klebsiella aerogenes [4], 27 mm; in the test on Klebsiella aerogenes [5] it was 29 mm; in the test with Klebsiella aerogenes [6] it was 30 mm.

Take `CO/N=C(\C(=O)N[C@@H]1C(=O)N2C(C(=O)[O-])=C(C[n+]3cccc4c3CCC4)CS[C@H]12)c1csc(N)n1` [CEFPIROME]: the Lysis diameter in the test with Klebsiella aerogenes [3] was 19 mm; with Klebsiella aerogenes [4] it was 26 mm; in the test on Klebsiella aerogenes [5] it was 31 mm; in the test with Klebsiella aerogenes [6] it was 31 mm.

`CO[C@@]1(NC(=O)Cc2cccs2)C(=O)N2C(C(=O)O)=C(COC(N)=O)CS[C@@H]21` [CEFOXITIN]: the Lysis diameter in the test on Klebsiella aerogenes [3] turned out to be 6 mm; with Klebsiella aerogenes [4], 7 mm; in the test with Klebsiella aerogenes [5], 12 mm; in the test on Klebsiella aerogenes [6] it was 16 mm.

On to `CO/N=C(\C(=O)N[C@@H]1C(=O)N2C(C(=O)O)=C(COC(C)=O)CS[C@H]12)c1csc(N)n1` [CEFOTAXIME], for which the Lysis diameter in the test with Klebsiella aerogenes [3] was 15 mm; with Klebsiella aerogenes [4], 17 mm; in the test with Klebsiella aerogenes [5], 18 mm; in the test on Klebsiella aerogenes [6] it was 23 mm.

Turning to `CC(C)(O/N=C(\C(=O)N[C@@H]1C(=O)N2C(C(=O)[O-])=C(C[n+]3ccccc3)CS[C@H]12)c1csc(N)n1)C(=O)O` [CEFTAZIDIME], the Lysis diameter was determined as 8 mm in the test with Klebsiella aerogenes [3], 11 mm with Klebsiella aerogenes [4], 15 mm in the test with Klebsiella aerogenes [5] and 20 mm with Klebsiella aerogenes [6].

For the compound `CC1(C)S[C@@H]2[C@H](NC(=O)[C@H](N)c3ccccc3)C(=O)N2[C@H]1C(=O)O` [AMPICILLIN], the Lysis diameter stood at 6 mm in the test on Klebsiella aerogenes [3], 6 mm with Klebsiella aerogenes [4], 7 mm in the test with Klebsiella aerogenes [5] and 16 mm in the test with Klebsiella aerogenes [6].
